Data set [1] deals with Mycolicibacterium aurum. As to the kind of experiment: Inhibition of FAS2 in recombinant Mycobacterium aurum expressing Mycobacterium tuberculosis H37Rv kas operon in fusion Escherichia coli lacZ gene assessed as increase in beta-galactosidase activity at 50 uM incubated for 12 hrs by lacZ reporter gene assay. In a few lines:
(§1)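 Cells washed, sonicated in PBS pH 7.2; equal Bradford-quantified protein incubated with ONPG (4 mg/ml) 30 min at 37 °C, stopped with Na2CO3, read at 410 nm. Triplicates, experiment repeated twice; isoniazid positive control.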

The subject of data set [2] is Mycolicibacterium aurum. Nature of the data set: Inhibition of FAS2 in recombinant Mycobacterium aurum expressing Mycobacterium tuberculosis H37Rv kas operon in fusion Escherichia coli lacZ gene assessed as increase in beta-galactosidase activity at 100 uM incubated for 12 hrs by lacZ reporter gene assay. In outline:
as §1

Data set [3] deals with Mycolicibacterium aurum. As to the kind of experiment: Inhibition of FAS2 in recombinant Mycobacterium aurum expressing hsp60 promoter in fusion Escherichia coli lacZ gene assessed as increase in beta-galactosidase activity at 50 uM incubated for 12 hrs by lacZ reporter gene assay. (In general: A reporter such as luciferase makes a cellular process visible.)
Data set [4] has as its system Mycolicibacterium aurum. As to the kind of experiment: Inhibition of FAS2 in recombinant Mycobacterium aurum expressing hsp60 promoter in fusion Escherichia coli lacZ gene assessed as increase in beta-galactosidase activity at 100 uM incubated for 12 hrs by lacZ reporter gene assay.
Data set [5] deals with Mycolicibacterium aurum. Nature of the data set: Growth inhibition of Mycobacterium aurum expressing Mycobacterium tuberculosis H37Rv kas operon in fusion Escherichia coli lacZ gene at 50 uM incubated for 12 hrs. The data set is classed as functional. The settings on record: read-out: GI.
For data set [6], the system named is Mycolicibacterium aurum. Nature of the data set: Growth inhibition of Mycobacterium aurum expressing Mycobacterium tuberculosis H37Rv kas operon in fusion Escherichia coli lacZ gene at 100 uM incubated for 12 hrs. To be noted: read-out: GI. The data set is classed as functional.
Data set [7] in a line: Toxicity against macrophages incubated for 48 hrs by resazurin dye reduction assay. The data set is classed as cell-based, Macrophage. In a few lines:
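Macrophages from subconfluent monolayers seeded ~1 × 10^6 cells/well in RPMI-1640; compounds 100 to 12.5 µM, 48 h at 37 °C, 5% CO2; resazurin added for 4 h, fluorescence 535/590 nm read against untreated wells as % viability; CC50 taken from viability-versus-concentration plot; triplicates.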
On the technique in general: Alamar Blue is a resazurin reagent that responds to reducing activity.

Data set [8] deals with Serine/threonine-protein kinase PknG (Mycobacterium tuberculosis) (UniProt P9WI73). Nature of the data set: Inhibition of Mycobacterium tuberculosis recombinant PKnG expressed in Escherichia coli BL21 (DE3) cells using myelin basic protein substrate at 100 uM by luciferase activity based ADP-Glo-luminescent kinase assay. In a few lines: (§2)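 6-His-PknG from M. tuberculosis genomic DNA cloned into pTriEx4, expressed in E. coli with 0.8 mM IPTG 4 h at 37 °C, purified by Ni2+-NTA then size exclusion. Compounds dissolved in DMSO; assayed with myelin basic protein substrate; ADP formed measured by ADP-Glo luminescence; AX20017 positive control; dose-response series.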

Data set [9] shares this target. As to the kind of experiment: Inhibition of Mycobacterium tuberculosis recombinant PKnG expressed in Escherichia coli BL21 (DE3) cells using myelin basic protein substrate at 12.5 uM by luciferase activity based ADP-Glo-luminescent kinase assay. In a few lines: as §2
A general note: ADP-Glo first removes unused ATP, then detects ADP through luciferase.

Data set [10] has the same target. Nature of the data set: Inhibition of Mycobacterium tuberculosis recombinant PKnG expressed in Escherichia coli BL21 (DE3) cells using myelin basic protein substrate at 50 uM by luciferase activity based ADP-Glo-luminescent kinase assay. In outline:
as §2

Data set [11] shares this target. Nature of the data set: Inhibition of Mycobacterium tuberculosis recombinant PKnG expressed in Escherichia coli BL21 (DE3) cells using myelin basic protein substrate at 25 uM by luciferase activity based ADP-Glo-luminescent kinase assay. In a few lines: as §2
The target is the same in data set [12]. Nature of the data set: Inhibition of Mycobacterium tuberculosis recombinant PKnG expressed in Escherichia coli BL21 (DE3) cells using myelin basic protein substrate at 6.25 uM by luciferase activity based ADP-Glo-luminescent kinase assay. In a few lines: as §2
Data set [13] shares this target. Nature of the data set: Inhibition of Mycobacterium tuberculosis recombinant PKnG expressed in Escherichia coli BL21 (DE3) cells using myelin basic protein substrate at 3.125 uM by luciferase activity based ADP-Glo-luminescent kinase assay. In a few lines:
as §2

The subject of data set [14] is Mycobacterium tuberculosis. Nature of the data set: Growth inhibition of Mycobacterium tuberculosis H37Rv. The data set is classed as functional.

A word on the inhibition: it is the percentage by which the read-out fell short of the control. One may read the CC50 as the concentration at which the toxic effect on the cells reaches its halfway point. For orientation: MIC means the lowest concentration found to suppress growth. Low readings indicate a more susceptible organism, high ones a less susceptible organism.

Structures are written as SMILES. Converted amounts (≈) assume the structure as drawn. The source made the active and inactive calls. The rule behind the calls is not given here. A value given as a limit tells only on which side of the number the result lay.

Chain of Serine/threonine-protein kinase PknG (Mycobacterium tuberculosis) (P9WI73 whole entry): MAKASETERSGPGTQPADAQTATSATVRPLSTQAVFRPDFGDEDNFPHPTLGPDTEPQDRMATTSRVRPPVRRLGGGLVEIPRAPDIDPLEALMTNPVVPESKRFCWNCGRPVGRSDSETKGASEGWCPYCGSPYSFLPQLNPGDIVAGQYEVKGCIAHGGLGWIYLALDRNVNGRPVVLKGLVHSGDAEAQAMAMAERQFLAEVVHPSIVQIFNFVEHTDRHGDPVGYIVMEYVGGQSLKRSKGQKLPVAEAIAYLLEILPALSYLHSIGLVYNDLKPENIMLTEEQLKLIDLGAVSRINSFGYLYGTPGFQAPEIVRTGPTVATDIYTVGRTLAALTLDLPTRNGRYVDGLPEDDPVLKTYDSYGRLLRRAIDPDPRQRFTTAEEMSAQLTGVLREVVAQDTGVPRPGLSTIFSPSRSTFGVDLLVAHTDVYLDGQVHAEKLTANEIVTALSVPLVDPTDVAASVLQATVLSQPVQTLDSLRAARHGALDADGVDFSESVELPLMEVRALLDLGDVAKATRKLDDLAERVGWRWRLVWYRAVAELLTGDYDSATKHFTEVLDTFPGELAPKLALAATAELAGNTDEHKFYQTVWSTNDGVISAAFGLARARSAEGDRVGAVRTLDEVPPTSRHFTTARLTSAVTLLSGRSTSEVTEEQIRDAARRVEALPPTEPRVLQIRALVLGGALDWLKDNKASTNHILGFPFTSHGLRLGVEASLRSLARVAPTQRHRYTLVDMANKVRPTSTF

For the molecule `CCCCCCn1cc(COc2ccc(C(=O)/C=C/c3c(F)cccc3Cl)c(O)c2)nn1`, the inhibition result in the data set on Mycolicibacterium aurum [1] and in the data set with Mycolicibacterium aurum [2] was “Active” in each case. Moreover, the inhibition result in the data set on Mycolicibacterium aurum [3] and in the data set with Mycolicibacterium aurum [4] was “inactive” in each case. In the data set with Mycolicibacterium aurum [5], the inhibition of growth at 50 µM came to 71.6%. Further, the inhibition of growth at 100 µM in the data set with Mycolicibacterium aurum [6] amounted to 79.1%. In [7], this molecule showed a CC50 at 48 h above 100 µM.
Take `CCCCCCn1cc(COc2ccc3c(c2)OC(c2ccc(OC)cc2)CC3=O)nn1` (configuration not stated): the inhibition result in the data set with Mycolicibacterium aurum [1] and in the data set with Mycolicibacterium aurum [2] was “Active” each time. Besides, the inhibition result in the data set with Mycolicibacterium aurum [3] and in the data set with Mycolicibacterium aurum [4] was “inactive” throughout. Further, in the data set on Mycolicibacterium aurum [5], the inhibition of growth at 50 µM was found to be 55.9%. Moreover, the inhibition of growth at 100 µM with Mycolicibacterium aurum [6] came out at 65.7%. In [7], half-maximal cytotoxicity (CC50 at 48 h) was put at 57.5 µM.
Regarding `O=C(/C=C/c1c(F)cccc1Cl)c1ccc(OCc2cn(Cc3ccc(Br)cc3)nn2)cc1O`, the inhibition result with Mycolicibacterium aurum [1] and in the data set with Mycolicibacterium aurum [2] was “Active” each time. Besides, the inhibition entry with Mycolicibacterium aurum [3] and with Mycolicibacterium aurum [4] was “inactive” in each case. The inhibition of growth at 50 µM with Mycolicibacterium aurum [5] turned out to be 53.1%. The inhibition of growth at 100 µM in the data set on Mycolicibacterium aurum [6] was 83%. Besides, the CC50 at 48 h in data set [7] amounted to 65.8 µM.
Molecule `Nc1nc(-c2ccccc2)cc(-c2ccc(OCc3cn(Cc4ccccc4)nn3)cc2O)n1` yielded a CC50 at 48 h in data set [7] of 76.5 µM. Moreover, the inhibition in data set [8] was 29%; in data set [9], 18%; in data set [10], 37%; in data set [11] it was 14%; in data set [12], 4%; in data set [13], 5%.
On to `CCCCCCn1cc(COc2ccc3c(c2)OC(c2ccc(Br)cc2)CC3=O)nn1` (configuration not stated), for which the inhibition entry in the data set with Mycolicibacterium aurum [1] and in the data set on Mycolicibacterium aurum [2] was “Active” throughout. Moreover, the inhibition result in the data set with Mycolicibacterium aurum [3] and in the data set with Mycolicibacterium aurum [4] was “inactive” in each case. In addition, the inhibition of growth at 50 µM in the data set with Mycolicibacterium aurum [5] worked out at 68.9%. In the data set with Mycolicibacterium aurum [6], the inhibition of growth at 100 µM was found to be 75.1%. The molecule also came in with a 50% cytotoxic concentration (CC50) at 48 h in [7] of 20.3 µM.
Consider `COc1ccc(-c2cc(-c3ccc(OCc4cn(Cc5ccccc5)nn4)cc3O)nc(N)n2)cc1`, for which half-maximal cytotoxicity in data set [7] (CC50 at 48 h) was put at 42.7 µM. Moreover, the inhibition in data set [8] worked out at 43%; in data set [9], 10%; in data set [10] it was 43%; in [11] it was 9%; in data set [12] it was 0%; in data set [13] it was 6%.
On to `CCCCCCn1cc(COc2ccc(-c3cc(-c4ccccc4)nc(N)n3)c(O)c2)nn1`, for which the inhibition was found to be 23% in [8]; 0% in [9]; 13% in data set [10]; 0% in data set [11]; 0% in data set [12]; 0% in data set [13]. In addition, in [14], the MIC is 50 µg/mL (≈ 112 µM).
In [7], `Nc1nc(-c2ccc(OCc3cn(Cc4ccc(Br)cc4)nn3)cc2O)cc(-c2cccc3ccccc23)n1` gave a CC50 at 48 h above 100 µM. For the same molecule, the inhibition in [8] was 34%; in data set [9] it was 0%; in [10], 3%; in data set [11] it was 0%; in data set [12], 2%; in data set [13], 0%.
Take `O=C(/C=C/c1ccccc1)c1ccc(OCc2cn(Cc3ccccc3)nn2)cc1O`: the inhibition result in the data set on Mycolicibacterium aurum [1] and with Mycolicibacterium aurum [2] was “Active” each time. For the same molecule, the inhibition result with Mycolicibacterium aurum [3] and in the data set on Mycolicibacterium aurum [4] was “inactive” throughout. Also, in the data set with Mycolicibacterium aurum [5], the inhibition of growth at 50 µM is 49.9%. In addition, the inhibition of growth at 100 µM with Mycolicibacterium aurum [6] was found to be 88%. Also, it took 80 µM to reach half-maximal cytotoxicity in data set [7] (CC50 at 48 h).
For `CC(C)c1ccc(C2CC(=O)c3ccc(OCc4cn(Cc5ccccc5)nn4)cc3O2)cc1` (configuration not stated), the inhibition entry with Mycolicibacterium aurum [1] and in the data set with Mycolicibacterium aurum [2] was “Active” throughout. In addition, the inhibition result in the data set on Mycolicibacterium aurum [3] and in the data set with Mycolicibacterium aurum [4] was “inactive” in each case. Besides, the inhibition of growth at 50 µM with Mycolicibacterium aurum [5] was 54.7%. In addition, the inhibition of growth at 100 µM in the data set with Mycolicibacterium aurum [6] was 79.3%. For the same molecule, it took 23.8 µM to reach half-maximal cytotoxicity in [7] (CC50 at 48 h).
Take `O=C(/C=C/c1ccccc1)c1ccc(OCc2cn(Cc3ccc(Br)cc3)nn2)cc1O`: the inhibition result in the data set on Mycolicibacterium aurum [1] and with Mycolicibacterium aurum [2] was “Active” each time. The inhibition result in the data set on Mycolicibacterium aurum [3] and in the data set on Mycolicibacterium aurum [4] was “inactive” each time. For the same molecule, the inhibition of growth at 50 µM in the data set on Mycolicibacterium aurum [5] was determined as 53.8%. Also, the inhibition of growth at 100 µM in the data set with Mycolicibacterium aurum [6] is 85.3%. In [7], this molecule registered a CC50 at 48 h of 71.7 µM.

The values are drawn from ChEMBL document CHEMBL2069213, “Synthesis and evaluation of small libraries of triazolylmethoxy chalcones, flavanones and 2-aminopyrimidines as inhibitors of mycobacterial FAS-II and PknG” (Bioorg Med Chem, 2012).
